NS3 helicase inh = HCV NS3 helicase inhibition. AID 1800. actives 0.56% (n = 290,000). inhibition, % at 10.9 µM. NS3 helicase DNA unwinding, Cy5 molecular beacon fluorescence;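 active = inhibition above the mean of all tested compounds plus 3 SD, set per campaign, cut at about 35% in these data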;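 also: 0% = DMSO wells and 100% = thioflavine S control wells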
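Assay system: hepatitis C virus NS3 helicase domain fragment enzyme. Also added: annealed dual-labelled DNA beacon duplex, ATP-started. Timing: 1 h reaction at 25 °C, ATP-initiated. Technique: Cy5 fluorescence at 0 and 60 min, beacon hairpin quenching. Evaluation: % inhibition of unwinding. Replication: one well per compound.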
HCV core dimer = blocks dimerization of HCV core protein; TR-FRET GST/Flag-core106 dimerization, 1536-well; inhibition, % at 5 µM; actives 0.33% (n = 300,000);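 active = inhibition above the mean of all tested compounds plus 3 SD, set per screening campaign, cut at about 45% in these data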
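Test system: GST/Flag-tagged HCV core106 proteins; Medium: KF-containing HEPES buffer, pH 7.45, DTT, CHAPS, BSA; Times: compound-protein-antibody incubation 4 h at 22.5 °C; Detection: TR-FRET 671 and 617 nm emission; Benchmarks: wells lacking GST-core106 and wells with excess unlabelled core106.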
PRMT1 FP inh = inhibitors of human PRMT1. recombinant PRMT1, activity-based probe fluorescence polarization. AID 652257. Q99873. actives 1.3% (n = 370,000). inhibition, % at 2.79 µM;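 active = inhibition above about 21% made by adding two undisclosed values, limit read from the data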
Target sequence (Q99873 whole entry, looked up): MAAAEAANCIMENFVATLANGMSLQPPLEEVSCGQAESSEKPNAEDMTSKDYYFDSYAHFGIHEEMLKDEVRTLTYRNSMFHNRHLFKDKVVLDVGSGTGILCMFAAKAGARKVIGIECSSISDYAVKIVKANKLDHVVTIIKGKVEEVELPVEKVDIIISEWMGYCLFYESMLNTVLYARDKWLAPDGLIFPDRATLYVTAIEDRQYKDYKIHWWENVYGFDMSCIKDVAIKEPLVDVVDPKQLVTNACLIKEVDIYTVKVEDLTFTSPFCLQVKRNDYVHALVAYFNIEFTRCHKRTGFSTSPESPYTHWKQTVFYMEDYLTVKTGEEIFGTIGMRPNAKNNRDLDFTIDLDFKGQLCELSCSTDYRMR
ABHD5 PLIN5 PPI = ABHD5-PLIN5 protein interaction inhibition; Q00G26+Q8WTS1; Split G. princeps luciferase complementation, luminescence, 4 h; inhibition, % at 4 µM; actives 0.78% (n = 360,000); AID 602281;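 active = inhibition above the mean inhibition across every tested compound plus 3 SD, cut at about 22% in these data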;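 also: 0% = DMSO only wells and the 100% control is not disclosed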
APOBEC3A inh = inhibitors of human APOBEC3A DNA deaminase. recombinant A3A, FAM/TAMRA ssDNA deamination fluorescence. inhibition, % at 20 µM. actives 0.41% (n = 330,000). AID 493011;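 active = at least 40% inhibition at 20 µM here, with at most 30% in a related deaminase screen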;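 also: plate controls were A3A with DMSO for no effect and wells lacking A3A enzyme for full effect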
Target sequence (P31941 whole entry, looked up): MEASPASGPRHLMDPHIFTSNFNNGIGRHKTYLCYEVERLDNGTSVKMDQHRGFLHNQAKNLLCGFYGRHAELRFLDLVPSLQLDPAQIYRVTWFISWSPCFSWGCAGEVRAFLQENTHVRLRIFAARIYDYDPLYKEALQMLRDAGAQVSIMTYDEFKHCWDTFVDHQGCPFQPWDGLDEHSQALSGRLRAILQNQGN
APOBEC3G inh = inhibitors of human APOBEC3G DNA deaminase. inhibition, % at 20 µM. recombinant A3G, ssDNA deamination FAM/TAMRA fluorescence. Q9HC16. actives 0.28% (n = 330,000);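 active = inhibition of at least 40% at 20 µM, with no more than 30% in the related APOBEC3A deaminase screen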;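 also: plate controls were DMSO wells with A3G for no effect and wells lacking A3G enzyme for full effect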
ABHD5 PLIN5 conf = confirmation of human ABHD5-PLIN5 interaction inhibitors; shares compounds with ABHD5 PLIN5 PPI; biochemical ABHD5-PLIN5 interaction, luminescence; inhibition, % at 4 µM; actives 67% (n = 2,200); in the data active = inhibition above about 23%;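 also: 0% = DMSO vehicle wells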
HNF4 counter = HNF4 split-luciferase signal hit, counter-screen | AID 651674 | inhibition, % at 4 µM | shares compounds with ABHD5 PLIN5 PPI | HNF4 dimerization, luminescence, biochemical | actives 77% (n = 2,200);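 active = mean inhibition across replicate wells exceeding the computed hit threshold, cut at about 13% in these data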;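 also: light from luciferase halves that rejoin when HNF4 fusion proteins dimerize; 0% = DMSO only wells and the 100% control is not given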
The depositor's hits bear a star; · = not tested or not shown. Sampled rows, rich in hits. Any-hit rate of the full collection: about 2.9%.

SMILES | NS3 helicase inh | HCV core dimer | PRMT1 FP inh | ABHD5 PLIN5 PPI | APOBEC3A inh | APOBEC3G inh | ABHD5 PLIN5 conf | HNF4 counter
Cc1ccc(C23CC4CC(CC(NC(=O)NCCN(C)C)(C4)C2)C3)cc1 | -33 | -23 | -1 | 14 | -2 | -4 | · | ·
C/C(CCc1oc2ccc(Br)cc2c1-c1ccc(C)o1)=N/O | -6 | -2 | 3 | 0 | 1 | -6 | · | ·
CCn1c(=O)cc(C(=O)OC)sc1=Nc1ccc(F)c(F)c1 | -8 | 22 | 1 | 27* | 3 | 38 | 59* | 40*
Cc1ccc(/C=N/N2CCN(C3c4ccccc4-c4ccccc43)CC2)o1 | -2 | 5 | 16 | 26* | -3 | -7 | 8 | 13*
CC(C)C(NS(=O)(=O)c1ccccc1)C(=O)OCc1cc([N+](=O)[O-])cc2c1OCOC2 (centres undefined) | 3 | 3 | -1 | 45* | · | · | 4 | 6
COc1ccc(S(=O)(=O)NC(=O)C2(C)CCN2C(=O)C(C)(C)c2ccccc2)cc1 (centres undefined) | · | · | 2 | -8 | · | · | · | ·
Cc1ccc2c(Cl)c(Cc3ccccc3)c(=S)[nH]c2n1 | · | · | 4 | -1 | · | · | · | ·
Cc1cccc(C)c1NC(=O)C(c1ccc(C#N)cc1)n1c(=O)c(-c2ccco2)nc2ccccc21 (centres undefined) | · | · | 9 | 50* | · | · | 63* | 8
CCOC(=O)N1CCN(C(=O)c2c(Cl)cnn2C)CC1 | -2 | · | 5 | 8 | -5 | -6 | · | ·
CCOC(=O)C1CCCN(C(=O)c2cc(Nc3ccc(OC)c(OC)c3)nc3ccccc23)C1 (centres undefined) | -14 | -12 | 0 | 29* | -1 | -4 | 45* | 2
O=C(NC(=S)Nc1ccccc1O)c1cncc(Br)c1 | · | 8 | 6 | -9 | -4 | -5 | · | ·
Cc1cccc(C)c1NC(=O)C(CCc1ccccc1)n1c(=O)c(-c2ccccc2)nc2ccccc21 (centres undefined) | · | · | -2 | 26* | · | · | 31* | 13*
COc1ccc(-n2nnnc2S(=O)(=O)Cc2ccc(C(=O)O)cc2)cc1 | -1 | 0 | 2 | 54* | -2 | -1 | 79* | 81*
COc1ccc(S(=O)(=O)N(C(=O)c2ccco2)c2cc3sc(=O)oc3c3ccccc23)cc1 | 20 | 2 | 94* | 97* | -1 | 27 | -24 | 110*
CCC(=O)Nc1cccc(C(=O)/C=C/c2ccccc2)c1 | -6 | 1 | 2 | 68* | 2 | -4 | 75* | 53*
O=C(Cn1cnc2ccccc2c1=O)N1CCN(Cc2ccc(F)cc2)CC1 | · | · | -4 | · | · | · | · | ·
CC(NC(=O)Cc1ccc(S(=O)(=O)N2CCOCC2)s1)c1ccc(Br)cc1 (centres undefined) | · | · | -2 | -15 | · | · | · | ·
COc1ccc(C2C(C#N)=C(N)Oc3cc(C)n(Cc4ccco4)c(=O)c32)cc1 (centres undefined) | 12 | 4 | 10 | 32* | 10 | 5 | 66* | 68*
CCN(CC)c1ccc(-n2c(O)c(C=C3N=c4ccccc4=N3)sc2=S)cc1 | 3 | 0 | -1 | -2 | -3 | -7 | · | ·
O=C(CCN1C(=O)/C(=C\c2ccccc2)SC1=S)NCCCN1CCOCC1 | -50 | -15 | 12 | -8 | -4 | -2 | · | ·
Cc1ccc(Nc2nc(-c3c(C)nc4ccccn34)cs2)cc1 | -28 | -3 | 3 | -67 | 5 | -4 | · | ·
COc1ccc(C(=O)NCCNc2nc3ccc(C)cc3cc2C#N)cc1OC | 6 | 6 | -1 | 86* | -4 | -6 | -1 | 13*
O=C(c1ccccc1)c1cc(Cl)ccc1N1C(=O)C=CC1=O | 6 | · | 91* | 38* | · | · | 47* | 98*
CC(=O)c1ccccc1C(=O)N1CCCC(CNC(=O)c2ccc(F)cc2)C1 (centres undefined) | · | · | 0 | -2 | · | · | · | ·
CC1=NNC(=O)/C1=C\c1cn(-c2ccccc2)nc1-c1ccccc1 | -5 | 3 | 11 | 74* | · | · | 99* | 101*
SMILES | NS3 helicase inh | HCV core dimer | PRMT1 FP inh | ABHD5 PLIN5 PPI | APOBEC3A inh | APOBEC3G inh | ABHD5 PLIN5 conf | HNF4 counter
CSc1ccccc1-c1nc(-c2ccncc2)no1 | -7 | 3 | 3 | -5 | -2 | -4 | · | ·
COc1ccc(NCc2nn(CC(=O)c3ccc(Br)cc3)c3[n+]2CCCCC3)cc1 | -95 | 2 | -4 | 6 | -4 | -16 | · | ·
CCOC(=O)N1CCc2c(sc(NC(=O)CN3CCOCC3)c2C(=O)Nc2ccccc2)C1 | 5 | 5 | 0 | 23* | -6 | -6 | 5 | 3
N#C/C(=C\c1cccc(NC(=O)c2ccccc2Cl)c1)C(=O)NCCc1ccccc1 | -10 | 8 | -1 | 47* | 0 | -8 | 83* | 78*
O=c1c2c3c(sc2nc(NCCO)n1CCc1ccccc1)CCCCC3 | -9 | -3 | 3 | -16 | -1 | 1 | · | ·
CCN1CCN(c2cc(N3CCc4ccccc4C3)c(F)cc2[N+](=O)[O-])CC1 | -87 | -15 | -2 | 26* | -3 | 3 | 15 | 3
O=c1[nH]c(C2CCN(S(=O)(=O)c3ccc(S(=O)(=O)NC4CC4)cc3)CC2)nc2c1nnn2Cc1ccc(F)cc1 | -10 | 9 | 4 | 28* | 3 | -5 | 48* | 3
Nc1nc2cc(Cl)ccc2cc1C(=O)NCCCc1ccccc1 | · | · | · | -6 | · | · | · | ·
COc1cccc(NC(=O)N(C)C[C@H]2OCc3ccccc3-c3c(n(C)c4ccccc34)C(=O)N([C@H](C)CO)C[C@H]2C)c1 | · | · | 1 | · | · | · | · | ·
CCOc1cc(/C=C2\COc3ccccc3C2=O)ccc1OCC(=O)N(C)C | -11 | 11 | 3 | 61* | -5 | -2 | 77* | 69*
Cc1[nH]nc(-c2ccc(O)cc2O)c1Oc1ccccc1 | -18 | 4 | -3 | 24* | -4 | -6 | 18 | 36*
COc1ccc(/C=C2\SC(=S)N(C(Cc3ccccc3)C(=O)O)C2=O)cc1 (centres undefined) | 35 | · | 3 | -9 | -2 | -10 | · | ·
O=C(NC1CCCCN(Cc2cccc(Cl)c2)C1=O)c1ccc(F)c(F)c1 (centres undefined) | · | · | 3 | · | · | · | · | ·
Cc1ccc(-n2nnnc2CNC(=O)C2CC(=O)N(c3ccccc3)C2)cc1C (centres undefined) | 4 | 6 | -2 | -4 | -2 | -6 | · | ·
CSc1nc2cc(Cl)ccc2s1 | 3 | 1 | -1 | -5 | -3 | -1 | · | ·
CN(C)CC1CCC/C(=C\c2ccc(OC(=O)c3ccc(Cl)cc3)cc2)C1=O (centres undefined) | · | · | 0 | 5 | · | · | · | ·
CCOC(=O)C1(C)CCCN1C(=O)c1ccccc1OC (centres undefined) | · | · | -1 | 4 | · | · | · | ·
CCCCCCCCCCCCCCCCn1cc[n+](C)c1 | -59 | -3 | 2 | 32* | 4 | -4 | 7 | 11
CCCCCNC(=O)C(c1ccncc1)n1c(=O)c(-c2ccco2)nc2ccccc21 (centres undefined) | · | · | 8 | 58* | · | · | 35* | 15*

Source: PubChem (several laboratories)
